High-throughput results (PubChem BioAssay)
Yeast growth tox – Compounds toxic to wild-type S. cerevisiae growth; AID 685; growth inhibition, % at 25 µM (by protocol); hit rate 0.3% among 30,000; A595 turbidity, 16 h;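 active = mutant and wild-type yeast strains alike exhibit over 30% growth inhibition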
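Schedule: 16 h growth with compound, 30 °C. System: yeast, wild-type or eIF2Bepsilon-R284H mutant. Doses: one dose, 25 µM compound[…]. Buffer or medium: YPD. Signal: turbidity measured as absorbance at 595 nm. Read-out basis: growth inhibition (%) versus cell controls and blanks.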
Yeast eIF2B – eIF2B (yeast) activity modulation; S. cerevisiae eIF2B-epsilon R284H, GCN4-lacZ luminescence; inhibition, % at 25 µM (by protocol); hit rate 0.91% among 27,000;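 active = mutant luminescence inhibited past about 50% while wild type luminescence and mutant growth stay under set limits, limit read from the data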
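material = yeast eIF2B-epsilon R284H mutant carrying GCN4–beta-galactosidase fusion | schedule = 16 h growth with compound at 30 °C, 90 min Beta-Glo step | measured by = luminescence and A595 | compound dosing = one concentration, 25 µM, 0.25% DMSO | read-out basis = % inhibition of reporter signal and growth versus controls | buffer or medium = YPD medium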
Hits are given with their value; - = inactive; . = not tested or not shown. This is a sample that favours compounds with a hit; in the whole collection about 1.1% have one here.

SMILES	Yeast growth tox	Yeast eIF2B
CC(C)(C)N1CC2([N+](=O)[O-])CN(C(C)(C)C)CC([N+](=O)[O-])(C1)C2	-	-
COc1cc(C(=S)N2CCCC2)cc(OC)c1O	-	57
Oc1ccccc1-c1cc(-c2ccc3c(c2)OCCO3)n[nH]1	.	51.0
CCSc1nnc(NC(=O)c2ccccn2)s1	66	-
Cc1cc(NC(=O)c2ccc(NC(=O)CC(C)C)cc2)no1	-	-
CCOC(=O)C1=C(N)N2C(=O)C(C)SC2=C(C(=O)OC)C1c1ccccc1OC (configuration not stated)	68.7	.
C=CCSC(=C(C#N)C#N)c1cc2c([nH]1)CCCC2	-	-
CCOc1ccc(-n2nc3c(-n4ncc(C#N)c4N)nnc(C)c3c2C)cc1	-	-
Cc1cnc(NC(=O)CN(C)S(=O)(=O)c2ccc(Cl)cc2)s1	-	54
CC1C/C(=N/O)C(C)CN1 (configuration not stated)	-	.
COc1ccc(N(C(=O)Nc2ccc(Cl)cc2)C2=NCCC2)cc1	-	-
COCCOC(=O)CC1=NC(=O)CS1	-	-
Cc1sc2ncnc(N3CCN(CCOc4ccc(Cl)cc4)CC3)c2c1C	-	.
O=C(Nc1ccc(Cl)c(Cl)c1)C1CC(=O)N(c2ccc(Br)cc2)C1 (configuration not stated)	79	-
O=C(OCn1nnc2ccccc2c1=O)c1ccc2c(=O)n3c(nc2c1)CCC3	-	-
CC(=O)c1cc(C#N)c(SCc2ccccc2)nc1C	-	-
COc1ccc(/C(N)=N/OC(=O)c2cccc([N+](=O)[O-])c2)cc1	-	-
COc1ccc(S(=O)(=O)CCC(=O)N2c3ccccc3CC2C)cc1 (configuration not stated)	-	56
CC(C)C(NC(=O)c1ccccc1)C(=O)NC1=NCCS1 (configuration not stated)	-	52
CN1CCN(S(=O)(=O)c2ccc(NC(=O)Nc3cccc(Cl)c3)cc2)CC1	-	.
COc1ccc(C(=O)Cn2c(NCCO)nc3ccccc32)cc1OC	-	-
CCCCC(=O)NC(Nc1ccc(C)cn1)(C(=O)OCC)C(F)(F)F (configuration not stated)	-	-
CN(Cc1c(F)cccc1Cl)c1ccc(S(=O)(=O)N2CCOCC2)cn1	-	57
CC(C)NC(=O)C(=O)NC1CCCCCC1	-	-
CC(C)(Oc1ccc(Br)cc1)C(=O)N1CCc2ccccc21	-	.
SMILES	Yeast growth tox	Yeast eIF2B
Cc1cc(NC(=O)c2cc(-c3cccs3)on2)no1	30.7	-
CC(C)C(=O)N(c1ccc(F)cc1)C1C=CS(=O)(=O)C1 (configuration not stated)	-	-
O=c1c(Cl)c(N2CCCCC2)cnn1-c1nc2ccccc2[nH]1	-	73.2
Cc1cc(=O)oc2ccc(OCC(=O)N3CCc4ccccc43)cc12	-	50
COc1ccc(Nc2nc(N3CCCCC3)nc3ccccc23)c(OC)c1	-	-
Nn1c(CSc2nc3ccccc3o2)nnc1CSc1nc2ccccc2o1	-	60.9
Cc1ccc(CNC(=O)CCNC(=O)Cn2ccc3ccccc3c2=O)o1	-	-
CC12CN(S(=O)(=O)c3ccccc3)CC(C)(CN(S(=O)(=O)c3ccccc3)C1)C2	-	-
CCOC(=O)c1[nH]c(COC(=O)C2CC(=O)N(Cc3ccccc3)C2)c(C(=O)OCC)c1C (configuration not stated)	-	-
COc1ccc(C(=S)N2CCNCC2)cc1	-	-
Cc1csc(NC(=O)c2cccn2C)n1	-	51
C=CCOC(=O)C1=C(C)NC(SC)=C(C#N)C1c1cccs1 (configuration not stated)	-	-
CCOC(=O)c1[nH]c2ccc(OC)cc2c1NC(=O)CCN1CCCC(C)C1 (configuration not stated)	-	-
CCOC(=O)Cn1c(=O)c2c(nc3n2CCN3Cc2ccccc2)n(C)c1=O	-	53.1
CCCCCCn1c(CN2CCN(C(=O)OCC)CC2)nc2c1c(=O)n(C)c(=O)n2C	-	-
COC(=O)c1cccc(NC(=O)c2ccc(S(=O)(=O)N3CCN(C)CC3)cc2)c1	-	59
COc1ccc(-c2cc(-c3ccccc3O)[nH]n2)cc1OC	-	-
CCn1c(=O)cc(OCC(=O)N(C)C2CCCCC2)c2ccccc21	-	-
O=C(Cc1ccc(F)cc1)N(c1ccc(F)cc1)C1C=CS(=O)(=O)C1 (configuration not stated)	-	-
CCOC(=O)N1CCN(C(=O)c2ccc(N3CCCC3=O)cc2)CC1	-	56
NC(=S)N/N=C/c1ccc(-c2ccc(Cl)c(Cl)c2)o1	30.0	-
Cc1ccc(C)c(NC(=O)CNS(=O)(=O)c2ccccc2)c1	-	-
CCOC(=O)CSc1nc2c(c(=O)[nH]c(=O)n2C)n1C/C=C(/C)Cl	-	-
CN1CCN(C(=O)CSc2nc(-c3ccncc3)ccc2C#N)CC1	-	71
Brc1ccc(CN2CCSCC2)cc1	-	-
SMILES	Yeast growth tox	Yeast eIF2B
CC1(C)CC(=O)c2cc(OCC(=O)NCCCN3CCN(c4ccccc4F)CC3)ccc2O1	-	51.5
COc1ccccc1NC(=O)c1cc2ccccc2o/c1=N\O	-	64
CCOC(=O)N1CCC(NC(=O)c2ccc(CNS(=O)(=O)c3ccc(F)cc3)cc2)CC1	-	-
CC(NC(=O)CSc1nc2ccccc2c(=O)n1CCCO)c1ccccc1 (configuration not stated)	-	53
COc1ccc(/C=C\C(=O)CC(O)(c2ccccc2)C(F)(F)F)cc1 (configuration not stated)	-	-
CCOC(=O)N1CCN(C(=O)c2ccc(NC(=O)CC)cc2)CC1	-	-
c1ccc(NCn2cncn2)nc1	-	-
COC(=O)CSc1nnc2n(-c3ccc(OC)cc3)c(=O)c3c4c(sc3n12)CCCCC4	-	74
CCn1c(NCc2cccc(OC)c2OC)nc2ccccc21	-	-
COc1ccc(OCC(O)CN2CCCCCC2)cc1 (configuration not stated)	-	-
Cc1cccc(C)c1NC(=O)CSc1nc(-c2ccco2)cc(C(F)(F)F)n1	-	-
COC(=O)Nc1cc(C(F)(F)F)ccc1N1CCN(c2ccccc2)CC1	-	-
COc1ccc(CC(=O)Nc2ccc(S(=O)(=O)Nc3cc(C)on3)cc2)cc1	-	-
Cc1cc(N2CCN(c3ccc(F)cc3)CC2)nc(-c2ccccc2)n1	.	-
CCOc1ccc(S(=O)(=O)NCc2ccc(OC)cc2)c2cccnc12	-	-
Oc1ccc(Br)cc1-c1cc(-c2ccc(Cl)cc2)n[nH]1	-	.
Cc1ccc(-n2nnnc2SCn2nnc3ccccc3c2=O)c(C)c1	-	.
O=C(c1ccc2c(c1)OCO2)N(c1ccc(F)cc1)C1C=CS(=O)(=O)C1 (configuration not stated)	-	56
